Laboratory results reported in ChEMBL document CHEMBL4680236, “Design, synthesis and structure-activity relationships of novel 15-membered macrolides: Quinolone/quinoline-containing sidechains tethered to the C-6 position of azithromycin acylides” (Eur J Med Chem, 2020).
In brackets after ≈: the same amount, converted by molar mass.

How the values were obtained:
Format in all cases: functional
Staphylococcus aureus [1] = assay: Bactericidal activity against MLSB/methicillin-resistant Staphylococcus aureus 15B196
How it was run: (§1)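 Bacteria were exposed to 1- to 8-fold their MIC of test sample, then transferred to fresh culture medium without antibacterial compound and incubated for the required time. Colonies were then counted. MBC is the lowest concentration giving a reduction in colony number of >3 Log₁₀.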

Staphylococcus aureus [2] = assay: Antibacterial activity against MLSB/methicillin-resistant Staphylococcus aureus 15B196 assessed as reduction in microbial growth
Streptococcus pneumoniae [3] = assay: Ratio of MBC to MIC against Erythromycin-susceptible Streptococcus pneumoniae ATCC 49619
Streptococcus pneumoniae [4] = assay: Antibacterial activity against penicillin-susceptible Streptococcus pneumoniae PU09 harboring mef gene assessed as reduction in microbial growth
Staphylococcus aureus [5] = assay: Bactericidal activity against MLSB/methicillin/ciprofloxacin-resistant Staphylococcus aureus PU32 harboring ermA gene; how it was run: as §1
Streptococcus pyogenes [6] = assay: Antibacterial activity against MLSB-resistant Streptococcus pyogenes 12-206 harboring ermA gene assessed as reduction in microbial growth
Streptococcus pneumoniae [7] = assay: Bactericidal activity against MLSB-resistant Streptococcus pneumoniae 07P390 harboring ermB gene assessed as reduction in microbial growth; how it was run: as §1
Streptococcus pneumoniae [8] = assay: Ratio of MBC to MIC against MLSB-resistant Streptococcus pneumoniae 07P390 harboring ermB
Haemophilus influenzae [9] = assay: Bactericidal activity against azithromycin-susceptible Haemophilus influenzae ATCC 49247
How it was run: (§2)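 Bacteria were exposed to 1- to 8-fold MIC of the sample, then transferred to fresh medium without antibacterial. After further incubation, colonies were counted. MBC was taken as the lowest concentration giving a >3 log10 reduction in colony number.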

Streptococcus pneumoniae [10] = assay: Bactericidal activity against Erythromycin-susceptible Streptococcus pneumoniae ATCC 49619; how it was run: as §2
Streptococcus pneumoniae [11] = assay: Ratio of MBC to MIC against penicillin-susceptible Streptococcus pneumoniae PU09
Haemophilus influenzae [12] = assay: Antibacterial activity against azithromycin-susceptible Haemophilus influenzae ATCC 49247 assessed as reduction in microbial growth
Haemophilus influenzae [13] = assay: Ratio of MBC to MIC against azithromycin-susceptible Haemophilus influenzae ATCC 49247
Streptococcus pneumoniae [14] = assay: Antibacterial activity against Erythromycin-susceptible Streptococcus pneumoniae ATCC 49619 assessed as reduction in microbial growth
Streptococcus pyogenes [15] = assay: Ratio of MBC to MIC against MLSB-resistant Streptococcus pyogenes 12-206 harboring ermA gene
Streptococcus pneumoniae [16] = assay: Antibacterial activity against MLSB-resistant Streptococcus pneumoniae 07P390 harboring ermB gene assessed as reduction in microbial growth
Staphylococcus aureus [17] = assay: Antibacterial activity against MLSB/methicillin/ciprofloxacin-resistant Staphylococcus aureus PU32 harboring ermA gene assessed as reduction in microbial growth
Streptococcus pneumoniae [18] = assay: Bactericidal activity against penicillin-susceptible Streptococcus pneumoniae PU09 harboring mef gene; how it was run: as §1
Streptococcus pyogenes [19] = assay: Bactericidal activity against MLSB-resistant Streptococcus pyogenes 12-206 harboring ermA gene; how it was run: as §1
Staphylococcus aureus [20] = assay: Ratio of MBC to MIC against MLSB/methicillin/ciprofloxacin-resistant Staphylococcus aureus PU32 harboring ermA gene
Staphylococcus aureus [21] = assay: Ratio of MBC to MIC against MLSB/methicillin-resistant Staphylococcus aureus 15B196
Staphylococcus aureus [22] = assay: Antibacterial activity against MLSB/methicillin/ciprofloxacin-resistant Staphylococcus aureus PU32 harboring ermA gene assessed as reduction in microbial growth relative to ciprofloxacin
Staphylococcus aureus [23] = assay: Antibacterial activity against MLSB/methicillin-resistant Staphylococcus aureus 15B196 assessed as reduction in microbial growth relative to ciprofloxacin
Haemophilus influenzae [24] = assay: Antibacterial activity against azithromycin-susceptible Haemophilus influenzae ATCC 49247 assessed as reduction in microbial growth relative to ciprofloxacin
Escherichia coli [25] = assay: Antibacterial activity against Escherichia coli JW5503-KanS depletion of toIC efflux gene assessed as reduction in microbial growth
Escherichia coli [26] = assay: Antibacterial activity against Escherichia coli JW5503-1 depletion of toIC efflux gene assessed as reduction in microbial growth

Row | Compound | MBC (Staphylococcus aureus [1]) | MIC (Staphylococcus aureus [2]) | Ratio (Streptococcus pneumoniae [3]) | MIC (Streptococcus pneumoniae [4]) | MBC (Staphylococcus aureus [5]) | MIC (Streptococcus pyogenes [6]) | MBC (Streptococcus pneumoniae [7]) | Ratio (Streptococcus pneumoniae [8]) | MBC (Haemophilus influenzae [9]) | MBC (Streptococcus pneumoniae [10]) | Ratio (Streptococcus pneumoniae [11]) | MIC (Haemophilus influenzae [12]) | Ratio (Haemophilus influenzae [13]) | MIC (Streptococcus pneumoniae [14]) | Ratio (Streptococcus pyogenes [15]) | MIC (Streptococcus pneumoniae [16]) | MIC (Staphylococcus aureus [17]) | MBC (Streptococcus pneumoniae [18]) | MBC (Streptococcus pyogenes [19]) | Ratio (Staphylococcus aureus [20]) | further results
1 | CC[C@H]1OC(=O)[C@H](C)[C@@H](OC(=O)Cc2cccnc2)[C@H](C)[C@@H](O[C@@H]2O[C@H](C)C[C@H](N(C)C)[C@H]2O)[C@](C)(OC(=O)CCNCCC#Cc2ccc3c(c2)c(=O)c(C(=O)O)cn3C2CC2)C[C@@H](C)CN(C)[C@H](C)[C@H]2OC(=O)O[C@@]21C | > 256 µg/mL | 256 µg/mL | 4 | 4 µg/mL | > 256 µg/mL | 64 µg/mL | 128 µg/mL | 2 | 64 µg/mL (≈ 58.9 µM) | 8 µg/mL (≈ 7.36 µM) | 4 | 32 µg/mL | 2 | 2 µg/mL | 1 | 64 µg/mL | 128 µg/mL | 16 µg/mL (≈ 14.7 µM) | 64 µg/mL (≈ 58.9 µM) |  | 
2 | CC[C@H]1OC(=O)[C@H](C)[C@@H](OC(=O)Cc2ccccn2)[C@H](C)[C@@H](O[C@@H]2O[C@H](C)C[C@H](N(C)C)[C@H]2O)[C@](C)(OC(=O)CCNCC/C=C/c2cnc3ccccc3c2)C[C@@H](C)CN(C)[C@H](C)[C@@H](O)[C@]1(C)O | > 256 µg/mL | 64 µg/mL | 1 | 1 µg/mL | 8 µg/mL (≈ 8.31 µM) |  | > 32 µg/mL | >8 | 16 µg/mL (≈ 16.6 µM) | 0.125 µg/mL (≈ 0.13 µM) | 1 | 8 µg/mL | 2 | 0.125 µg/mL |  | 4 µg/mL | 2 µg/mL | 1 µg/mL (≈ 1.04 µM) |  | 4 | Ratio (Staphylococcus aureus [21]): >4
3 | CC[C@H]1OC(=O)[C@H](C)C(=O)[C@H](C)[C@@H](O[C@@H]2O[C@H](C)C[C@H](N(C)C)[C@H]2O)[C@](C)(OC)C[C@@H](C)C(=O)[C@H](C)[C@H]2N(CCCCn3cnc(-c4cccnc4)c3)C(=O)O[C@]12C [TELITHROMYCIN] |  | 4 µg/mL |  | 0.25 µg/mL |  | 0.25 µg/mL | > 0.125 µg/mL | >8 |  | ≤ 0.008 µg/mL | 2 | 4 µg/mL |  | ≤ 0.008 µg/mL |  | 0.016 µg/mL | 2 µg/mL | 0.5 µg/mL (≈ 0.616 µM) |  |  | fold change (FC) (Staphylococcus aureus [22]): 0.0032; fold change (FC) (Staphylococcus aureus [23]): >52; fold change (FC) (Haemophilus influenzae [24]): 407
4 | O=C(O)c1cn(C2CC2)c2cc(N3CCNCC3)c(F)cc2c1=O [CIPROFLOXACIN] | 0.5 µg/mL (≈ 1.51 µM) | 0.5 µg/mL |  | 2 µg/mL | > 256 µg/mL | 0.5 µg/mL |  |  | 0.008 µg/mL (≈ 0.0241 µM) |  |  |  |  | 2 µg/mL |  | 2 µg/mL | 256 µg/mL |  |  |  | MIC (Escherichia coli [25]): ≤ 0.064 µg/mL; MIC (Escherichia coli [26]): ≤ 0.064 µg/mL
5 | CC[C@H]1OC(=O)[C@H](C)[C@@H](OC(=O)Cc2ccccn2)[C@H](C)[C@@H](O[C@@H]2O[C@H](C)C[C@H](N(C)C)[C@H]2O)[C@](C)(OC(=O)CCNCC#Cc2cnc3ccccc3c2)C[C@@H](C)CN(C)[C@H](C)[C@@H](O)[C@]1(C)O | > 256 µg/mL | 128 µg/mL | 1 | 2 µg/mL | 8 µg/mL (≈ 8.45 µM) |  | > 8 µg/mL | >8 | 4 µg/mL (≈ 4.23 µM) | 0.125 µg/mL (≈ 0.132 µM) | 1 | 4 µg/mL | 1 | 0.125 µg/mL |  | 1 µg/mL | 2 µg/mL | 2 µg/mL (≈ 2.11 µM) |  | 4 | 
6 | CC[C@H]1OC(=O)[C@H](C)[C@@H](OC(=O)Cc2ccccn2)[C@H](C)[C@@H](O[C@@H]2O[C@H](C)C[C@H](N(C)C)[C@H]2O)[C@](C)(OC(=O)CCNCCC#Cc2ccc3c(c2)c(=O)c(C(=O)O)cn3C2CC2)C[C@@H](C)CN(C)[C@H](C)[C@@H](O)[C@]1(C)O | > 256 µg/mL | > 256 µg/mL | 2 | 2 µg/mL | > 256 µg/mL | 16 µg/mL | 256 µg/mL | 4 | 64 µg/mL (≈ 60.4 µM) | 0.5 µg/mL (≈ 0.472 µM) | 2 | 32 µg/mL | 2 | 0.25 µg/mL | 8 | 64 µg/mL | 128 µg/mL | 4 µg/mL (≈ 3.77 µM) | 128 µg/mL (≈ 121 µM) |  | 
7 | CC[C@H]1OC(=O)[C@H](C)[C@@H](OC(=O)Cc2ccccn2)[C@H](C)[C@@H](O[C@@H]2O[C@H](C)C[C@H](N(C)C)[C@H]2O)[C@](C)(OC(=O)CCN2CCN(c3cc4c(cc3F)c(=O)c(C(N)=O)cn4C3CC3)CC2)C[C@@H](C)CN(C)[C@H](C)[C@H]2OC(=O)O[C@@]21C | > 256 µg/mL | 32 µg/mL | 2 | 8 µg/mL | > 256 µg/mL | 16 µg/mL | 32 µg/mL | 1 | > 256 µg/mL | 8 µg/mL (≈ 7.14 µM) | 2 | 256 µg/mL |  | 4 µg/mL | 1 | 32 µg/mL | 32 µg/mL | 16 µg/mL (≈ 14.3 µM) | 16 µg/mL (≈ 14.3 µM) | >8 | Ratio (Staphylococcus aureus [21]): >8
8 | CC[C@H]1OC(=O)[C@H](C)[C@@H](OC(=O)Cc2ccccn2)[C@H](C)[C@@H](O[C@@H]2O[C@H](C)C[C@H](N(C)C)[C@H]2O)[C@](C)(OC(=O)CCNCCC#Cc2ccc3ncccc3c2)C[C@@H](C)CN(C)[C@H](C)[C@@H](O)[C@]1(C)O | > 256 µg/mL | > 256 µg/mL | 1 | 0.5 µg/mL | > 32 µg/mL | 2 µg/mL | 64 µg/mL |  | 8 µg/mL (≈ 8.33 µM) | 0.03 µg/mL (≈ 0.0312 µM) | 2 | 4 µg/mL | 2 | 0.03 µg/mL | >8 | 32 µg/mL | 4 µg/mL | 1 µg/mL (≈ 1.04 µM) | > 16 µg/mL | >8 | fold change (FC) (Staphylococcus aureus [22]): 0.0054; fold change (FC) (Staphylococcus aureus [23]): >44; fold change (FC) (Haemophilus influenzae [24]): 344
9 | CC[C@H]1OC(=O)[C@H](C)[C@@H](O[C@H]2C[C@@](C)(OC)[C@@H](O)[C@H](C)O2)[C@H](C)[C@@H](O[C@@H]2O[C@H](C)C[C@H](N(C)C)[C@H]2O)[C@](C)(OC)C[C@@H](C)C(=O)[C@H](C)[C@@H](O)[C@]1(C)O [CLARITHROMYCIN] |  | ≥ 16 µg/mL |  | 8 µg/mL |  | > 256 µg/mL |  |  |  |  |  | 16 µg/mL |  |  |  | > 256 µg/mL | 64 µg/mL |  |  |  | fold change (FC) (Staphylococcus aureus [22]): 0.11; fold change (FC) (Staphylococcus aureus [23]): >57; fold change (FC) (Haemophilus influenzae [24]): 1768
